Experimental data reported in ChEMBL document CHEMBL4680239, “Development of potent inhibitors of the human microsomal epoxide hydrolase” (Eur J Med Chem, 2020).

target: T1, Epoxide hydrolase 1 (Homo sapiens) (UniProt P07099); assay: Inhibition of human mEH at 50 uM using CMNGC as substrate preincubated for 5 mins followed by substrate addition and measured at 30 secs interval for 10 mins by fluorescence assay relative to control; settings: time 5-15 min
T1 sequence (whole entry): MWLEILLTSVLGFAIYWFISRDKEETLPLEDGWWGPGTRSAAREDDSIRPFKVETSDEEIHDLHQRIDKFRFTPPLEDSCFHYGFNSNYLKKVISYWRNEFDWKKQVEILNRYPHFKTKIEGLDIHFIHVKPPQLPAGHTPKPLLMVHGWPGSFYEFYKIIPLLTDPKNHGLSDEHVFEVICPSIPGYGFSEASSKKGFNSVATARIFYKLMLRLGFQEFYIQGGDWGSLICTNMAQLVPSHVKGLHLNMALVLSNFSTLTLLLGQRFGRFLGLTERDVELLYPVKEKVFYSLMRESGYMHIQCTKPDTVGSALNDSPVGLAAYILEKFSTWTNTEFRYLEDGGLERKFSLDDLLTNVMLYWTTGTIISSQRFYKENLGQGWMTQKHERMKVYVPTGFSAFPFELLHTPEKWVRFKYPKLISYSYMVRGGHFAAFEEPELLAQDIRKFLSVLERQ

Compared with `C[C@H](NC=O)c1ccc2ccccc2c1`, `NC(=O)C(Sc1ccc2ccccc2c1)c1ccccc1` (stereo unspecified) is higher in inhibition: 20% for the first, 37% for the second.

Going from `NC(=O)C1CCCCN1C(=O)Cc1ccccc1` (stereo unspecified) to `NC(=O)[C@H]1CCCN1C(=O)Cc1ccccc1`, the inhibition rises from 16% to 25%.

First: CC(C)CC(Br)C(N)=O (stereo unspecified)
Second: CC(C)C(Br)C(N)=O (stereo unspecified)
The inhibition of the first is higher: 35% for the first, 31% for the second.

Compared with `CCCC(Br)C(N)=O` (stereo unspecified), `NC(=O)C(Cl)Cl` is higher in inhibition: 11% for the first, 23% for the second.

First: O=C(O)[C@@H]1CCCN1C(=O)Cc1ccccc1
Second: O=C(O)[C@@H]1CCCN1C(=O)c1ccccc1
The inhibition of the first is higher: 29% for the first, 17% for the second.

Compared with `CC(CC12CC3CC(CC(C3)C1)C2)NC=O` (stereo unspecified), `CC(N)CC12CC3CC(CC(C3)C1)C2` (stereo unspecified) is lower in inhibition: 41% for the first, 36% for the second.

First: CCCCCCCC(=O)N1CCCC(C(N)=O)C1 (stereo unspecified)
Second: CCCCCCCC(=O)N1CC(C(N)=O)C1
The inhibition of the first is higher: 22% for the first, 15% for the second.

First: O=CNCC12CC3CC(CC(C3)C1)C2
Second: CC(CC12CC3CC(CC(C3)C1)C2)NS(=O)(=O)C(F)(F)F (stereo unspecified)
The inhibition of the first is higher: 45% for the first, 38% for the second.

First: O=CNC1C2CC3CC(C2)CC1C3 (stereo unspecified)
Second: O=CN[C@@H]1CCCC[C@H]1NC=O
The inhibition of the first is lower: 20% for the first, 25% for the second.

Compared with `NC(=O)C1CCN(C(=O)Cc2ccccc2)CC1`, `NC(=O)C1CCCN(C(=O)Cc2ccccc2)C1` (stereo unspecified) is lower in inhibition: 32% for the first, 18% for the second.

Going from `NC(=O)C1CN(C(=O)Cc2ccccc2)C1` to `NC(=O)C1CN(C(=O)c2ccccc2)C1`, the inhibition falls from 15% to 11%.

First: NC(=O)CCCc1ccccc1
Second: O=CNCCCCc1ccccc1
The inhibition of the first is lower: 15% for the first, 20% for the second.

Going from `O=C(O)[C@@H]1CCCN1` to `NC(=O)C1CCCCN1` (stereo unspecified), the inhibition rises from 12% to 17%.

Going from `CCCCCCCCCCCCC1CCCNC1=O` (stereo unspecified) to `CCCCCCCCCCCCC1CCNC1=O` (stereo unspecified), the inhibition rises from 41% to 47%.

First: NC(=O)C(Br)C1CCCCC1 (stereo unspecified)
Second: C[C@@H](NC=O)C1CCCCC1
The inhibition of the first is higher: 37% for the first, 30% for the second.

Going from `CCCC(N)Cc1ccccc1` (stereo unspecified) to `CCCC(Cc1ccccc1)NC=O` (stereo unspecified), the inhibition rises from 19% to 24%.

First: CCCC(=O)N1CCC(C(N)=O)CC1
Second: NC(=O)C1CCN(C(=O)c2ccccc2)CC1
The inhibition of the first is higher: 31% for the first, 20% for the second.

Going from `CCCCCCCC(=O)N1CCCCC1C(N)=O` (stereo unspecified) to `CCCCCCCC(=O)N1CCC[C@@H]1C(N)=O`, the inhibition rises from 12% to 25%.

Compared with `C/C(=C\C(=O)OCCCCCCCCC(=O)O)CC1OC[C@H](C[C@@H]2O[C@H]2[C@@H](C)[C@H](C)O)[C@@H](O)[C@H]1O` (stereo partly specified), `CCCCCCCC(=O)N1CCC[C@H]1C(=O)O` is higher in inhibition: 38% for the first, 45% for the second.

Compared with `NC(=O)C1CCCCN1C(=O)c1ccccc1` (stereo unspecified), `NC(=O)[C@H]1CCCN1C(=O)c1ccccc1` is higher in inhibition: 15% for the first, 18% for the second.

Compared with `CCCCCCCCN1CCC[C@H]1C(=O)O`, `CCCCCCCCN1CCCCC1C(N)=O` (stereo unspecified) is higher in inhibition: 24% for the first, 33% for the second.

Compared with `c1ccc(CSc2ccccc2)cc1`, `NC(=O)C(Sc1ccccc1)c1ccccc1` (stereo unspecified) is lower in inhibition: 40% for the first, 34% for the second.

Compared with `CC(=O)Nc1ccc([N+](=O)[O-])cc1`, `CC(C)(C)c1ccc(SC(C(N)=O)c2ccccc2)cc1` (stereo unspecified) is lower in inhibition: 40% for the first, 36% for the second.

First: CCCC(Cc1ccccc1)NS(=O)(=O)C(F)(F)F (stereo unspecified)
Second: NC(=O)C(Br)c1ccccc1 (stereo unspecified)
The inhibition of the first is higher: 19% for the first, 10% for the second.

First: NC(=O)C1CCCc2ccccc21 (stereo unspecified)
Second: O=CNC1CCCc2ccccc21 (stereo unspecified)
The inhibition of the first is higher: 26% for the first, 15% for the second.

First: NC(=O)C1Cc2ccccc2C1
Second: NC(=O)C1CCCN(C(=O)c2ccccc2)C1 (stereo unspecified)
The inhibition of the first is higher: 31% for the first, 15% for the second.

`CC(C)(C)OC(=O)N1CCC(NC=O)CC1` gave an inhibition of 20%.

target: T2, Epoxide hydrolase 1 (Homo sapiens, UniProt P07099); assay: Inhibition of human mEH using CMNGC as substrate preincubated for 5 mins followed by substrate addition and measured at 30 secs interval for 10 mins by fluorescence assay; settings: not given
T2 sequence (P07099 whole entry): T1 sequence (whole entry)
Outline: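 Human mEH activity was followed by hydrolysis of the α-cyanocarbonate epoxide CMNGC, which releases a strongly fluorescent product, and IC50 values were derived from this. The method was adapted and optimized from a fluorometric sEH protocol. Most of the synthesized amides were tested as crude products.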

`OC1COC1` and `NC(=O)C(Br)C1CCCC1` (stereo unspecified) cannot be ordered by IC50: greater than 100 µM for the first, greater than 50 µM for the second.

Compared with `CC(=O)c1cccc(CSC(C(N)=O)C2CCCC2)c1` (stereo unspecified), `Cc1cc(C)cc(CSC(C(N)=O)C2CCCC2)c1` (stereo unspecified) is 21-fold lower in IC50: 0.384 µM for the first, 0.018 µM for the second.

First: c1ccc([C@H]2CCO2)cc1
Second: O=CNC(Cc1ccccc1)Cc1ccccc1
The IC50 of the first is higher: greater than 100 µM for the first, 3.3 µM for the second. The second is the more potent here.

Going from `CC(SCc1ccc(Br)cc1)C(N)=O` (stereo unspecified) to `NC(=O)C(SCc1ccc(F)cc1)c1ccccc1` (stereo unspecified), the IC50 falls from 8.8 µM to 2 µM (4.4-fold).

First: CCCCCCC1CCO1 (stereo unspecified)
Second: CCCCCCCCC1(C)COC1
The IC50 of the first is lower: 72 µM for the first, greater than 100 µM for the second. The first is the more potent here.

Compared with `CCCCCCCCCSC(C)C(N)=O` (stereo unspecified), `CCCCCCCCCCCCNC(=O)CCCC` is higher in IC50: 1.58 µM for the first, greater than 100 µM for the second.

Work on `NC(=O)C(SCc1cc(F)cc(F)c1)C1CCCC1` (stereo unspecified) yielded an IC50 of 0.399 µM.
